ChEMBL document CHEMBL1275443, “Functional diversity among metallo-beta-lactamases: characterization of the CAR-1 enzyme of Erwinia carotovora” (2008)
Values after ≈ are worked out from the molar mass of the structure shown.

What was measured:
Assay type in all cases: functional
[1] = tested on: Pectobacterium atrosepticum; assay: Antimicrobial activity against Erwinia carotovora subsp. atroseptica DSM 30184 after 24 hrs by broth microdilution method; conditions: DSM 30184, 24 h
Summary of the method: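 CLSI broth microdilution in nutrient broth with an inoculum of 5 x 10^4 CFU/well. MIC was read after 24 h at 28°C under aerobic growth.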

Escherichia coli [2] = assay: Antimicrobial activity against Escherichia coli DH5alpha harboring plasmid BC-SK after 24 hrs by broth microdilution method
Summary of the method: (§1)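 MIC by CLSI broth microdilution in Mueller-Hinton broth at 37°C. Inoculum was 5 x 10^4 CFU/well, and growth was aerobic.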

Escherichia coli [3] = assay: Antimicrobial activity against Escherichia coli DH5alpha harboring plasmid pLBII carrying beta-lactamase CAR-1 gene after 24 hrs by broth microdilution method; summary of the method: as §1

In the case of CO/N=C(\C(=O)N[C@@H]1C(=O)N2C(C(=O)[O-])=C(C[N+]3(C)CCCC3)CS[C@H]12)c1csc(N)n1, the MIC [1] was 2 µg/mL (≈ 4.16 µM).
With CC1(C)S[C@@H]2[C@H](NC(=O)[C@H](N)c3ccccc3)C(=O)N2[C@H]1C(=O)O [AMPICILLIN] the MIC (Escherichia coli [2]) was 1 µg/mL (≈ 2.86 µM), the MIC [1] was 0.25 µg/mL (≈ 0.715 µM) and the MIC (Escherichia coli [3]) was 4 µg/mL (≈ 11.4 µM).
C[C@H]1[C@H](NC(=O)/C(=N\OC(C)(C)C(=O)O)c2csc(N)n2)C(=O)N1S(=O)(=O)O [AZTREONAM] was tested, and the MIC [1] was 16 µg/mL (≈ 36.7 µM) and the MIC (Escherichia coli [3]) was 0.25 µg/mL (≈ 0.574 µM).
CO/N=C(\C(=O)N[C@@H]1C(=O)N2C(C(=O)O)=C(COC(C)=O)CS[C@H]12)c1csc(N)n1 [CEFOTAXIME] gave an MIC (Escherichia coli [2]) of 0.06 µg/mL (≈ 0.132 µM), an MIC [1] of 1 µg/mL (≈ 2.2 µM) and an MIC (Escherichia coli [3]) of 16 µg/mL (≈ 35.1 µM).
CO[C@@]1(NC(=O)Cc2cccs2)C(=O)N2C(C(=O)O)=C(COC(N)=O)CS[C@@H]21 [CEFOXITIN] was tested, and the MIC (Escherichia coli [2]) was 4 µg/mL (≈ 9.36 µM), the MIC [1] was 8 µg/mL (≈ 18.7 µM) and the MIC (Escherichia coli [3]) was 8 µg/mL (≈ 18.7 µM).
For CC(C)(O/N=C(\C(=O)N[C@@H]1C(=O)N2C(C(=O)[O-])=C(C[n+]3ccccc3)CS[C@H]12)c1csc(N)n1)C(=O)O [CEFTAZIDIME], the MIC (Escherichia coli [2]) was 0.5 µg/mL (≈ 0.915 µM), the MIC [1] was 16 µg/mL (≈ 29.3 µM) and the MIC (Escherichia coli [3]) was 1 µg/mL (≈ 1.83 µM).
Molecule CO/N=C(\C(=O)N[C@@H]1C(=O)N2C(C(=O)O)=C(COC(N)=O)CS[C@H]12)c1ccco1 [CEFUROXIME] has an MIC (Escherichia coli [2]) of 4 µg/mL (≈ 9.43 µM), an MIC [1] of 0.5 µg/mL (≈ 1.18 µM) and an MIC (Escherichia coli [3]) of 256 µg/mL (≈ 603 µM).
With CC(=O)OCC1=C(C(=O)O)N2C(=O)[C@@H](NC(=O)Cc3cccs3)[C@H]2SC1 [CEPHALOTHIN] the MIC (Escherichia coli [2]) was 16 µg/mL (≈ 40.4 µM), the MIC [1] was 1 µg/mL (≈ 2.52 µM) and the MIC (Escherichia coli [3]) was 64 µg/mL (≈ 161 µM).
C[C@@H](O)[C@H]1C(=O)N2C(C(=O)O)=C(SCCNC=N)C[C@H]12 [IMIPENEM ANHYDROUS] gave an MIC [1] of 0.12 µg/mL (≈ 0.401 µM).
For C[C@@H](O)[C@H]1C(=O)N2C(C(=O)O)=C(S[C@@H]3CN[C@H](C(=O)N(C)C)C3)[C@H](C)[C@H]12 [MEROPENEM], the MIC (Escherichia coli [2]) was 0.03 µg/mL (≈ 0.0782 µM), the MIC [1] was 0.25 µg/mL (≈ 0.652 µM) and the MIC (Escherichia coli [3]) was 0.06 µg/mL (≈ 0.156 µM).
CCN1CCN(C(=O)N[C@@H](C(=O)N[C@@H]2C(=O)N3[C@@H]2SC(C)(C)[C@@H]3C(=O)O)c2ccccc2)C(=O)C1=O [PIPERACILLIN] was tested, and the MIC (Escherichia coli [2]) was 1 µg/mL (≈ 1.93 µM), the MIC [1] was 64 µg/mL (≈ 124 µM) and the MIC (Escherichia coli [3]) was 2 µg/mL (≈ 3.86 µM).
In the case of CO[C@@]1(NC(=O)C(C(=O)O)c2ccsc2)C(=O)N2[C@@H](C(=O)O)C(C)(C)S[C@@H]21 (some centres undefined) [TEMOCILLIN], the MIC (Escherichia coli [2]) was 16 µg/mL (≈ 38.6 µM), the MIC [1] was 64 µg/mL (≈ 154 µM) and the MIC (Escherichia coli [3]) was 16 µg/mL (≈ 38.6 µM).
Work on CC1(C)S[C@@H]2[C@H](NC(=O)[C@H](C(=O)O)c3ccsc3)C(=O)N2[C@H]1C(=O)O [TICARCILLIN] yielded an MIC (Escherichia coli [2]) of 4 µg/mL (≈ 10.4 µM), an MIC [1] of 4 µg/mL (≈ 10.4 µM) and an MIC (Escherichia coli [3]) of 8 µg/mL (≈ 20.8 µM).
